According to ChEMBL document CHEMBL3352447, “Structural development studies of PPARs ligands based on tyrosine scaffold” (Eur J Med Chem, 2015):
The source made the active and inactive calls. The rule behind the calls is not given here.

Tests used:
Type in all cases: cell-based
[1] = biological target: T1, Peroxisome proliferator-activated receptor delta (Homo sapiens, UniProt Q03181); assay: Agonist activity at human GAL4-PPARdelta ligand binding domain expressed in human HepG2 cells by luciferase reporter gene assay
T1 sequence (Q03181 whole entry): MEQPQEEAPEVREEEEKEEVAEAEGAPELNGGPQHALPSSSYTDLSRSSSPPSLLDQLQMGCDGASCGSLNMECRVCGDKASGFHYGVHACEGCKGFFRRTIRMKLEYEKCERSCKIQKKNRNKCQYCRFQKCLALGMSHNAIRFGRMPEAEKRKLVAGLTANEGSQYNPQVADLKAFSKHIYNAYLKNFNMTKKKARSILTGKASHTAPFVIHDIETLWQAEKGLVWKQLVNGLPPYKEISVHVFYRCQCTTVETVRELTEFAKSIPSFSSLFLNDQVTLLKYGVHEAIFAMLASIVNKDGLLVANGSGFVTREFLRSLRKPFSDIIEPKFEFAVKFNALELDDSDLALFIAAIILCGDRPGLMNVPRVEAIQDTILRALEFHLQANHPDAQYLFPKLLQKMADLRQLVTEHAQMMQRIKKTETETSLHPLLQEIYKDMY

[2] = biological target: T2, Peroxisome proliferator-activated receptor gamma (Homo sapiens, UniProt P37231); assay: Agonist activity at human GAL4-PPARgamma ligand binding domain expressed in human HepG2 cells by luciferase reporter gene assay
T2 sequence (P37231 whole entry): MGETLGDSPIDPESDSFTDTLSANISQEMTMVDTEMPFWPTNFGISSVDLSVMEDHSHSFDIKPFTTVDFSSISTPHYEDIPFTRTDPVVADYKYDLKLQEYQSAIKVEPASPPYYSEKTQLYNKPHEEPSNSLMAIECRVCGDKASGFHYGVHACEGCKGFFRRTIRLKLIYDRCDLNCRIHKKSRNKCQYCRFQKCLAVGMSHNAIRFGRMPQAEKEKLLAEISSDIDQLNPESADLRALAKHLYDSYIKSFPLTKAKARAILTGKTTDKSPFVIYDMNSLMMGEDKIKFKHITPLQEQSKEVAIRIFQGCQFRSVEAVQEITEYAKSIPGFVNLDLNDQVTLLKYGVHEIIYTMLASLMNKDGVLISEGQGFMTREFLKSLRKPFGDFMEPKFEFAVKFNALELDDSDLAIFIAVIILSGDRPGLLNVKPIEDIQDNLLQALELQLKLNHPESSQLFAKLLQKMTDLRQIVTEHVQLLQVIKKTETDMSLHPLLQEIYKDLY
How it was run: (§1)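 HepG2 cells grown in MEM with 10% heat-inactivated FBS, penicillin/streptomycin, 37 °C, 5% CO2. 10^5 cells/well seeded, transfected after 24 h by calcium phosphate with Gal4-PPAR LBD expression plasmid (30 ng), pGal5TKpGL3 luciferase reporter (100 ng) and pCMVbgal (250 ng). Ligand added 4 h post-transfection for 20 h, in triplicate. Luciferase read in cell extracts, with β-galactosidase measured using ONPG.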

[3] = biological target: T3, Peroxisome proliferator-activated receptor gamma (Homo sapiens) (UniProt P37231); assay: Agonist activity at human GAL4-PPARgamma ligand binding domain expressed in human HepG2 cells assessed as maximum fold induction by luciferase reporter gene assay relative to rosiglitazone; how it was run: as §1
T3 sequence (whole entry): T2 sequence (P37231 whole entry)

[4] = biological target: T4, Peroxisome proliferator-activated receptor alpha (Homo sapiens) (UniProt Q07869); assay: Agonist activity at human GAL4-PPARalpha ligand binding domain expressed in human HepG2 cells assessed as maximum fold induction by luciferase reporter gene assay relative to Wy-14643; how it was run: as §1
T4 sequence (whole entry): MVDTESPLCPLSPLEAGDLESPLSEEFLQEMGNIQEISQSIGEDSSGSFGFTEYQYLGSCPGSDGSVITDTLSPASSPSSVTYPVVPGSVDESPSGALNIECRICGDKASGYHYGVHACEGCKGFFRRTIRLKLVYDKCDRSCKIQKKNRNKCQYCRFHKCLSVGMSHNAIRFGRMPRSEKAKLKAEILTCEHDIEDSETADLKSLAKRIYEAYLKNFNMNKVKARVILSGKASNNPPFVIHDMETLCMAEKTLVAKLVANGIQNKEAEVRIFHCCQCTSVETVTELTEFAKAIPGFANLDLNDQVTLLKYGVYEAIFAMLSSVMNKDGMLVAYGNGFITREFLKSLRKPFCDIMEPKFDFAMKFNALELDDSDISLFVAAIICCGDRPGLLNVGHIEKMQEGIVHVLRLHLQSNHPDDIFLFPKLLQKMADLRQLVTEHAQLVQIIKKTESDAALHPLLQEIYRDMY

[5] = biological target: T5, Peroxisome proliferator-activated receptor alpha (Homo sapiens, UniProt Q07869); assay: Agonist activity at human GAL4-PPARalpha ligand binding domain expressed in human HepG2 cells by luciferase reporter gene assay; how it was run: as §1
T5 sequence (Q07869 whole entry): T4 sequence (whole entry)

Row | Structure (SMILES) | EC50 [1] | EC50 ([2]; read-out: EC50) [nM] | Emax [3] | Emax [4] | EC50 [5] | EC50 ([2]; hepg2)
1 | C/C(=C\C(=O)c1ccccc1)NC(Cc1ccc(OCCOc2ccc(/C=C/c3ccccc3)cc2)cc1)C(=O)O (stereo not given) | Not Active | 12 | 75% | 20% | – | –
2 | CCCc1c(OCCCOc2ccc(OCC(=O)O)cc2)ccc(C(C)=O)c1O | – | – | – | – | Not Active | Not Active
3 | C/C(=C\C(=O)c1ccccc1)NC(Cc1ccc(OCCCOc2ccc(/C=C/c3ccc(C(F)(F)F)cc3)cc2)cc1)C(=O)O (stereo not given) | Not Active | 32 | 46% | – | Not Active | –
4 | COc1ccc(/N=N/c2ccc(OCCCOc3ccc(CC(N/C(C)=C/C(=O)c4ccccc4)C(=O)O)cc3)cc2)cc1 (stereo not given) | Not Active | – | 24% | – | Not Active | –
5 | C/C(=C\C(=O)c1ccccc1)NC(Cc1ccc(OCCOc2ccc(/N=N/c3ccccc3)cc2)cc1)C(=O)O (stereo not given) | Not Active | 183 | 54% | – | Not Active | –
6 | C/C(=C\C(=O)c1ccccc1)NC(Cc1ccc(OCCCOc2ccc(/C=C/c3ccccc3)cc2)cc1)C(=O)O (stereo not given) | Not Active | 47 | 65% | 9% | – | –
7 | C/C(=C\C(=O)c1ccccc1)NC(Cc1ccc(OCCCOc2ccc(/N=N/c3ccc([N+](=O)[O-])cc3)cc2)cc1)C(=O)O (stereo not given) | Not Active | 29 | 54% | – | Not Active | –
8 | Cc1cccc(Nc2cc(Cl)nc(SCC(=O)O)n2)c1C [PIRINIXIC ACID] | – | – | inactive | – | – | Not Active
9 | CN(CCOc1ccc(CC2SC(=O)NC2=O)cc1)c1ccccn1 (stereo not given) [ROSIGLITAZONE] | – | – | – | inactive | Not Active | –
10 | C/C(=C\C(=O)c1ccccc1)NC(Cc1ccc(OCCOc2ccc(/C=C/c3ccc(C)cc3)cc2)cc1)C(=O)O (stereo not given) | Not Active | 21 | 77% | – | Not Active | –
11 | CC(=O)/C=C(\C)NC(Cc1ccc(OCCOc2ccc(/C=C/c3ccccc3)cc2)cc1)C(=O)O (stereo not given) | Not Active | 250 | 61% | – | Not Active | –
12 | C/C(=C\C(=O)c1ccccc1)NC(Cc1ccc(OCCCOc2ccc(/N=N/c3ccc(Cl)cc3)cc2)cc1)C(=O)O (stereo not given) | Not Active | 47 | 59% | – | Not Active | –
13 | C/C(=C\C(=O)c1ccccc1)NC(Cc1ccc(OCCOc2ccc(/N=N/c3ccc(Cl)cc3)cc2)cc1)C(=O)O (stereo not given) | Not Active | 39 | 52% | – | Not Active | –
14 | C/C(=C\C(=O)c1ccccc1)NC(Cc1ccc(OCCCOc2ccc(/N=N/c3ccccc3)cc2)cc1)C(=O)O (stereo not given) | Not Active | 1370 | 31% | 8% | – | –
15 | O=C(/C=C/c1ccccc1)NC(Cc1ccc(OCCOc2ccc(/C=C/c3ccccc3)cc2)cc1)C(=O)O (stereo not given) | Not Active | 640 | 45% | – | Not Active | –
16 | C/C(=C\C(=O)c1ccccc1)NC(Cc1ccc(OCCCOc2ccc(/C=C/c3ccc(Cl)cc3)cc2)cc1)C(=O)O (stereo not given) | Not Active | 12 | 56% | – | Not Active | –
17 | C/C(=C\C(=O)c1ccccc1)NC(Cc1ccc(OCCOc2ccc(/C=C/c3ccc(Cl)cc3)cc2)cc1)C(=O)O (stereo not given) | Not Active | 26 | 50% | – | Not Active | –
18 | C/C(=C\C(=O)c1ccccc1)NC(Cc1ccc(OCCOc2ccc(/C=C/c3ccc(C(F)(F)F)cc3)cc2)cc1)C(=O)O (stereo not given) | Not Active | 84 | 69% | – | Not Active | –
